Measurements reported in ChEMBL document CHEMBL4602607, “Hit-to-Lead Optimization of Benzoxazepinoindazoles As Human African Trypanosomiasis Therapeutics” (J Med Chem, 2020).

What was measured:
[1] = Intrinsic clearance in rat hepatocytes assessed per 10^6 cells by LC-MS/MS analysis; assay type: ADME, cell-based, Hepatocyte
Method in brief: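 Rat hepatocyte incubation, samples analysed by LC/MS/MS; intrinsic clearance reported in µL/min/1 million cells.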

[2] = Distribution coefficient, logD of compound; assay type: physicochemical; conditions: octanol/water
[3] = Intrinsic clearance in human liver microsomes assessed per mg protein by LC-MS/MS analysis; assay type: ADME, Microsome
[4] = Cmax in NMRI mouse at 10 mg/kg, ip measured up to 24 hrs by LC-MS/MS analysis; assay type: ADME, organism-based; parameters: dose 10 mg/kg, route intraperitoneal; conditions: in vivo
[5] = Half life in NMRI mouse at 10 mg/kg, ip measured up to 24 hrs by LC-MS/MS analysis; assay type: ADME, organism-based; conditions: in vivo
[6] = Ratio of drug concentration in brain to blood in NMRI mouse at 10 mg/kg, ip measured at 0.5 hrs by LC-MS/MS analysis; assay type: ADME, organism-based; conditions: brain and blood, read-out: BBR
[7] = Ratio of drug concentration in brain to blood in NMRI mouse at 10 mg/kg, ip measured at 4 hrs by LC-MS/MS analysis; assay type: ADME, organism-based; conditions: brain and blood, read-out: BBR
in vivo = conditions: NMRI, mouse, ip, 10 mg/kg

Row | hepatocyte CLint [1] [µL/min/10^6 cells] | logD [2] | SMILES | other results
1 | 29 | > 3.9 | CN(C)c1nccc(-c2cc3c4c(n[nH]c4c2)Nc2ccccc2O3)n1 | 
2 | 44 | > 4.4 | CN(C)c1cc(-c2cc3c4c(n[nH]c4c2)Nc2ccccc2O3)nc(N)n1 | 
3 | 56 | 4.1 | Nc1ccnc(-c2cc3c4c(n[nH]c4c2)Nc2ccccc2O3)n1 | 
4 | 68 | 3.5 | c1ccc2c(c1)Nc1n[nH]c3cc(-c4ccncn4)cc(c13)O2 | 
5 |  |  | Nc1nccc(-c2cc3c4c(n[nH]c4c2)N[C@@H]2CCC[C@H]2O3)n1 | hepatocyte CLint ([1]; read-out: CLH): 52 µL/min/1e6 cells; logD ([2]; read-out: logD): 2.8
6 | 47 |  | c1ccc2c(c1)Nc1n[nH]c3cccc(c13)O2 | logD ([2]; read-out: logD): > 4
7 | 16 | 3.4 | CN1CCN(c2cc(-c3cc4c5c(n[nH]c5c3)Nc3ccccc3O4)nc(N)n2)CC1 | 
8 | 73 | 3.8 | Nc1cc(-c2cc3c4c(n[nH]c4c2)Nc2ccccc2O3)ncn1 | 
9 | 26 |  | CCNc1cc(-c2cc3c4c(n[nH]c4c2)Nc2ccccc2O3)nc(N)n1 | 
10 | 41.4 |  | COCc1cc(-c2cc3c4c(n[nH]c4c2)Nc2ccccc2O3)nc(N)n1 | 
11 | 45 | 3.8 | CNc1nccc(-c2cc3c4c(n[nH]c4c2)Nc2ccccc2O3)n1 | 

Row | SMILES | hepatocyte CLint [1] [µL/min/10^6 cells] | logD [2] | other results
12 | CNc1cc(-c2cc3c4c(n[nH]c4c2)Nc2ccccc2O3)nc(N)n1 | 45 | > 4.2 | 
13 | Nc1nc(-c2cc3c4c(n[nH]c4c2)Nc2ccccc2O3)cc(N2CCCCC2)n1 | 25 | 4.6 | 
14 | Nc1cccc(-c2cc3c4c(n[nH]c4c2)Nc2ccccc2O3)n1 | 220 | 3.7 | 
15 | CCOc1cc(-c2ccnc(N)n2)cc2[nH]nc(N)c12 |  | 1.7 | CLH [3]: 25 µL/min; Cmax [4]: 3603 ng/mL; t1/2 [5]: 53.6 min; Kp at 0.5 h [6]: 0.155; Kp at 4 h [7]: 0.214; Tmax at 24 h (in vivo): 0.25 to 5 h
16 | Cn1nc2c3c(cc(-c4ccnc(N)n4)cc31)Oc1ccccc1N2 | 12 | > 4.3 | Cmax [4]: 615 ng/mL; t1/2 [5]: 63.6 min; Kp at 0.5 h [6]: 2.39; Kp at 4 h [7]: 2.12; Tmax at 24 h (in vivo): 0.25 to 5 h
17 | CC(C)Nc1cc(-c2cc3c4c(n[nH]c4c2)Nc2ccccc2O3)nc(N)n1 | 32 | 4.9 | 
